# Hits are enriched below; roughly 2.5% of the tested compounds scored in any of these assays.
# mABHD4 FP = ABHD4 (mouse) inhibition, primary FP screen. Q8VD66. purified mABHD4, FP-Rh probe fluorescence polarization. inhibition, % at 8.92 µM. hit rate 0.54% among 370,000;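 active = inhibition exceeding the mean over every tested compound plus 3 SD, cut at about 30% in these data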;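 note: 0% = plate median of compound wells and 100% = S159A mutant with DMSO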
#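 assay system = mABHD4 protein | compound dosing = single nominal dose of 8.92 µM, 0.89% DMSO final | read-out basis = percent inhibition of probe binding, normalized to plate controls | schedule = Enzyme–compound pre-incubation 45 min, then probe 60 min, both 25 °C | detection = fluorescence polarization, excitation 525 nm, emission 598 nm, BODIPY TMR filters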
# HTRA1 inhibitor = blocks human HTRA1 serine peptidase; Q92743; recombinant HTRA1, FP-rhodamine activity-based probe, fluorescence polarization; inhibition, % at 5.96 µM; hit rate 0.5% among 340,000; in the data active = inhibition above about 36%;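 note: 0% = enzyme with DMSO and 100% = wells lacking enzyme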
# Target sequence (Q92743 whole entry, looked up): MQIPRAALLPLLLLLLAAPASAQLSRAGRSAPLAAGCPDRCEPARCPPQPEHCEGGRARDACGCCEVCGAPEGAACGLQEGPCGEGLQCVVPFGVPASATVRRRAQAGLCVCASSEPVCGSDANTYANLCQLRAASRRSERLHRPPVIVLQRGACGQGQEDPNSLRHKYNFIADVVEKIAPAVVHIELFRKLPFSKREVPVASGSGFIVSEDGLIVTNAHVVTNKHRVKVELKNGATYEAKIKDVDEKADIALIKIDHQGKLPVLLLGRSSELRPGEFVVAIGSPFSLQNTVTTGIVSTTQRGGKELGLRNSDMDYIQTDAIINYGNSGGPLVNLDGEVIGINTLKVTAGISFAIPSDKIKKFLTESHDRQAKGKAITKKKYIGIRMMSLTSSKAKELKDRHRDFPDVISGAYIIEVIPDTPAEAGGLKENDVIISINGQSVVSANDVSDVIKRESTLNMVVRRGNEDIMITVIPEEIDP
# TCR CD3 inh = human TCR-CD3 binding inhibition; TAMRA-labeled TCR probe fluorescence, biochemical; inhibition, % at 9.4 µM; hit rate 0.37% among 360,000; AID 651800;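 note: recombinant mutant TCR 2C K166C tagged with TAMRA read by polarization; 0% = receptor in buffer alone and 100% = receptor with positive control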
# rCAG binder = molecules binding r(CAG) RNA repeats; r(CAG) RNA repeat, TO-PRO-1 dye displacement fluorescence; inhibition, % at 3 µM; hit rate 1.3% among 370,000; AID 651821;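 active = inhibition above the plate cutoff, the mean of all test compounds on that plate plus 3 SD, cut at about 35% in these data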;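 note: 0% = DMSO alone and 100% = 100 µM mitoxantrone as full dye displacement; higher means more dye released from RNA so lower well fluorescence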
# SIAE primary = human SIAE inhibition, primary screen; Q9HAT2; SIAE FP-Rh probe binding, fluorescence polarization; inhibition, % at 9.66 µM; hit rate 0.69% among 370,000; AID 1053197;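 active = inhibition above a cutoff: mean of compounds within the control limits plus 3 SD of those, cut at about 17% in these data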;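 note: 0% = plate median of compound wells and 100% = probe without SIAE protein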
# HTRA1 inh conf = confirmation of human HTRA1 inhibitors | inhibition, % at 5.96 µM | recombinant HTRA1, FP-rhodamine activity-based probe, fluorescence polarization | AID 540248 | shares compounds with HTRA1 inhibitor | hit rate 66% among 1,600;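 active = mean inhibition over three repeats above a set limit taken from the earlier primary screen, cut at about 37% in these data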;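 note: 0% = HTRA1 with DMSO and 100% = wells lacking HTRA1; inhibitors block probe binding so polarization drops and inhibition rises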
# BSA probe FL = BSA probe counter-screen for TCR-CD3 inhibitors | shares compounds with TCR CD3 inh | TAMRA-labeled BSA probe fluorescence counterscreen | inhibition, % at 9.4 µM | hit rate 10% among 1,200 | AID 652035; in the data active = inhibition above about 23%;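 note: 0% = buffer low control and 100% = reference high control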
# TCR-CD3 conf = TCR-CD3 interaction inhibition, confirmation | hit rate 48% among 1,200 | inhibition, % at 9.4 µM | TAMRA-labeled TCR probe fluorescence binding assay | AID 652036 | shares compounds with TCR CD3 inh
# rCAG bind conf = r(CAG) RNA repeat binding, confirmation; shares compounds with rCAG binder; TO-PRO-1 dye displacement fluorescence; inhibition, % at 3 µM; hit rate 70% among 4,300; AID 652065;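 active = inhibition above a per-plate cutoff, the mean inhibition of sample wells plus 3 SD, cut at about 35% in these data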;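 note: loss of TO-PRO-1 fluorescence as compound displaces dye from 1x1 AA loop RNA; 0% = DMSO only wells and 100% = 100 µM mitoxantrone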
# DNA CAG counter = disrupts DNA CAG TO-PRO-1 complex, flagging rCAG hits. shares compounds with rCAG binder. d(CAG) DNA oligo TO-PRO-1 dye displacement, fluorescence. inhibition, % at 3 µM. hit rate 94% among 4,300;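 active = inhibition above its plate's cutoff, the mean test-well inhibition plus 3 SD, cut at about 4.8% in these data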;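 note: 0% = DNA dye mix with DMSO and 100% = 100 µM mitoxantrone; hits displace the dye from DNA and so lower well fluorescence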
# ABHD4 confirm = confirmation of mouse ABHD4 inhibitors; shares compounds with mABHD4 FP; purified mABHD4, FP-Rh probe fluorescence polarization; inhibition, % at 8.92 µM; hit rate 55% among 1,800; AID 720658;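 active = mean inhibition across replicates above the hit cutoff set in the primary screen, cut at about 30% in these data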;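 note: 0% = wild-type ABHD4 with DMSO and 100% = catalytically dead S159A mutant with DMSO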
# SIAE confirm = confirmation of human SIAE inhibitors | hit rate 13% among 2,300 | SIAE FP-Rh activity-based probe, fluorescence polarization | shares compounds with SIAE primary | AID 1117263 | inhibition, % at 9.66 µM;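 active = mean inhibition of the replicates above the hit cutoff set in the primary screen, cut at about 17% in these data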;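 note: 0% = SIAE with DMSO and probe and 100% = probe without SIAE; inhibitors lower polarization as more probe stays unbound to SIAE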
# * hit, by the source's call; i = inactive; . = not tested or not shown. Cut-off read from the data, not from the text of the source, unless noted: active = inhibition above about 19%; inactive = the rest.
SMILES,mABHD4 FP,HTRA1 inhibitor,TCR CD3 inh,rCAG binder,SIAE primary,HTRA1 inh conf,BSA probe FL,TCR-CD3 conf,ABHD4 confirm,SIAE confirm,others
O=c1c2ccccc2nc(N/N=C/c2c(O)ccc3ccccc23)n1O,34*,62*,9,35*,18*,68*,.,.,34*,11,rCAG bind conf=71*;DNA CAG counter=30*
CCOCc1nnc(NC(=O)c2cc(OC)cc(OC)c2)s1,2,5,-5,-2,-7,.,.,.,.,.,
CN(C)C(CNC(=O)C1CCCN(C(=O)c2ccc(Cl)cc2)C1)c1ccco1 (stereo unspecified),5,0,6,-4,-1,.,.,.,.,.,
Cc1cc(/C=N/NC(=O)Cn2c3ccccc3c(=O)c3ccccc32)c(C)n1-c1ccccc1,14,-27,11,20,-13,.,.,.,.,.,
CCOC(=O)C(C(=O)OCC)c1cc(Br)c2noc3c2c1C(=O)c1ccccc1-3,22,48*,8,24,22*,25,.,.,.,-2,
O=C(N/N=C/c1c(O)ccc2ccccc12)c1cccc(C(F)(F)F)c1,21,57*,11,12,25*,58*,.,.,.,6,
CCC(=Cc1ccccc1OC)c1ccncc1,5,-4,7,-1,-3,.,.,.,.,.,
Oc1cccc(C=Nc2cccc3ccccc23)c1O,53*,71*,2,16,20*,53*,.,.,.,14,
O=C(Nc1sc2c(c1C(=O)O)CCCCC2)c1ccccc1,12,-14,0,29,-1,.,.,.,.,.,
O=C(N/N=C/c1cc(Br)cc([N+](=O)[O-])c1O)c1ccc(NC(=O)c2ccc(F)cc2)cc1,16,51*,58*,43*,53*,53*,-12,51*,.,0,rCAG bind conf=78*;DNA CAG counter=41*
CN(C(=O)COC(=O)CN1C(=O)c2cccc([N+](=O)[O-])c2C1=O)c1ccccc1,5,16,-6,2,3,.,.,.,.,.,
COc1ccc(/C=N/NC(=O)c2cc(O)c(O)c(O)c2)cc1Cn1cc([N+](=O)[O-])cn1,28,72*,63*,31,46*,82*,-10,78*,.,2,
Cc1cc(C)cc(N(CC(=O)NCC2CCCO2)C(=O)CN2C(=O)COc3ccccc32)c1 (stereo unspecified),-8,2,-4,-10,-3,.,.,.,.,.,
C/C(=N\N=C(c1ccccc1)c1ccccc1)c1cccs1,0,-12,6,-3,1,.,.,.,.,.,
Cc1nc2ccccc2n2c(O)c(CC(=O)O)cc12,30*,55*,16,12,18*,40*,.,.,74*,31*,
N#CC1=C(N)Oc2ccc3ccc(O)cc3c2C1c1ccsc1 (stereo unspecified),132*,126*,70*,-52,126*,58*,72*,53*,88*,63*,
COCCNc1nc(NCc2cccc(OC)c2)c2sccc2n1,0,.,-1,-1,-3,.,.,.,.,.,
C/C(=C\C(=O)c1cccnc1)Nc1ccc(O)cc1,72*,64*,89*,0,26*,3,5,1,-5,3,
CCOC(=O)c1nn(-c2ccccc2)c(=O)c2c(N)scc12,6,2,-20,4,1,.,.,.,.,.,
CCOC(=O)C(C(=O)NCc1ccc(F)cc1)c1ncc(C(F)(F)F)cc1Cl (stereo unspecified),-2,5,8,-9,-1,.,.,.,.,.,
O=C1c2cccc3c(O)ccc(c23)C(=O)N1Cc1ccccc1,75*,66*,59*,i,42*,46*,74*,57*,80*,49*,
CC1(OC(=O)CCc2ccccc2)C(=O)C=C2C=C(c3ccc(C#N)cc3)N(Cc3ccccc3)C=C2C1=O (stereo unspecified),10,25,-7,17,6,.,.,.,.,.,
CN(/N=C\c1ccc(O)c(O)c1)c1nc(-c2ccccc2)cc(-c2ccccc2)n1,34*,39*,2,29,35*,66*,.,.,123*,-22,
O=C(c1ccccc1)c1ccc2nc(-c3ccco3)c(-c3ccco3)nc2c1,44*,45*,13,42*,25*,191*,.,.,21,1,rCAG bind conf=70*;DNA CAG counter=36*
CC(C)N1C(=O)CC(Nc2cccc3cccc(N)c23)C1=O (stereo unspecified),36*,36*,9,29,32*,11,.,.,.,6,
SMILES,mABHD4 FP,HTRA1 inhibitor,TCR CD3 inh,rCAG binder,SIAE primary,HTRA1 inh conf,BSA probe FL,TCR-CD3 conf,ABHD4 confirm,SIAE confirm,others
S=C1NCCN1c1ccc(Cl)cc1,3,.,-11,2,10,.,.,.,.,.,
Oc1ccc(NCc2cccc(OCc3ccccc3)c2)cc1,50*,51*,26*,10,44*,12,-2,2,23,12,
O=C(/C=C/c1ccco1)NC(=S)Nc1nc(-c2ccc(Cl)cc2)cs1,-1,-30,-1,15,-5,.,.,.,.,.,
CCNc1ccc(Br)cc(C(=O)/C=C/c2ccc(Cl)cc2Cl)c1=O,35*,64*,-2,45*,17*,59*,.,.,31*,8,rCAG bind conf=48*;DNA CAG counter=21*
COc1ccc(/C=N/NC(=O)c2ccccc2O)cc1Cn1cc([N+](=O)[O-])cn1,3,-3,2,4,-3,.,.,.,.,.,
Oc1ccc(/C=N/N=C(c2ccccc2)c2ccccc2)c(O)c1O,42*,66*,35*,30,20*,67*,-11,28*,34*,-15,
O=C(NNc1c2ccccc2nc2ccccc12)c1ccccc1O,28,51*,-1,33,19*,39*,.,.,.,18*,
O=C(/C=C1\NC2(CCCC2)Cc2ccccc21)C(=O)N/N=C/c1ccc(O)c(O)c1,32*,79*,28*,18,29*,63*,.,.,8,-30,
Oc1ccc(NCc2cccc(OCc3ccc(F)cc3)c2)cc1,49*,58*,25*,7,40*,6,5,4,15,8,
O=[N+]([O-])c1ccccc1N/N=C/c1c[nH]c2ccccc12,49*,78*,4,37*,18*,76*,.,.,89*,21*,rCAG bind conf=25;DNA CAG counter=16*
Cc1ccc(C)c(NC(=O)CN(C)C(=O)c2ccc3c(=O)n4c(nc3c2)CCC4)c1,-7,3,11,0,4,.,.,.,.,.,

# From PubChem BioAssay
